Measured values published in ChEMBL document CHEMBL4261493, “Development of novel β-carboline-based hydroxamate derivatives as HDAC inhibitors with DNA damage and apoptosis inducing abilities” (Medchemcomm, 2017).
The source made the active and inactive calls. The rule behind the calls is not given here.

Experiments:
HCT-116 = experiment: Antiproliferative activity against human HCT116 cells after 48 hrs by MTT assay; format: functional, cell-based; details: HCT-116, 48 h
HepG2 [1] = experiment: Antiproliferative activity against human HepG2 cells after 48 hrs by MTT assay; format: functional, cell-based; details: HepG2, 48 h
SMMC-7721 = experiment: Antiproliferative activity against human SMMC7721 cells after 48 hrs by MTT assay; format: functional, cell-based; details: SMMC-7721, 48 h
Histone deacetylase = experiment: Inhibition of HDAC in human HeLa nuclear extract using Boc-Lys(acetyl)-AMC as substrate measured after 60 mins by fluorescence assay; format: protein assay
Calf thymus DNA [2] = experiment: Binding affinity to calf thymus DNA assessed as maximum absorption wavelength by UV-Vis spectroscopic titration method; format: nucleic-acid assay; details: Bos taurus
LoVo = experiment: Antiproliferative activity against human LoVo cells after 48 hrs by MTT assay; format: functional, cell-based
HepG2 [3] = experiment: Induction of apoptosis in human HepG2 cells assessed as increase in cleaved PARP expression at 5 uM after 48 hrs by Western blot analysis; format: functional, cell-based
In short: (§1)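 Sub-confluent HepG2 cells incubated with or without compound (1.0–4.0 μM) or SAHA (5.0 μM) for 48 h. Lysates immunoblotted for Bax, Bcl-2, cleaved caspase-3 and PARP, with β-actin as internal control. Densitometric scanning gave levels relative to β-actin, as mean ± SD of three separate experiments.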

Calf thymus DNA [4] = experiment: Binding affinity to calf thymus DNA assessed as decrease in maximum absorption wavelength by UV-Vis spectroscopic titration method; format: nucleic-acid assay; details: Bos taurus
HepG2 [5] = experiment: Induction of apoptosis in human HepG2 cells at 5 uM after 48 hrs by Annexin-V FITC/propidium iodide staining based flow cytometry relative to control; format: functional
In short: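 HepG2 cells treated for 48 h with vehicle, compound at 1.0, 2.0 or 4.0 μM, or SAHA at 5.0 μM. Cells stained with FITC-annexin V/PI and analysed by flow cytometry. Percentage of apoptotic cells reported as mean ± SD of three independent experiments; significance tested versus control.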

[6] = Half life in rat liver microsomes at 5 uM in presence of NADPH by LC-MS analysis
HepG2 [7] = experiment: Induction of apoptosis in human HepG2 cells assessed as increase in cleaved caspase3 expression at 5 uM after 48 hrs by Western blot analysis; format: functional, cell-based; in short: as §1

CCN(Cc1ccc(C(=O)NO)cc1)C(=O)c1cc2c(cn1)[nH]c1ccccc12
IC50 (HCT-116): > 12.5 µM
IC50 (HepG2 [1]): > 12.5 µM
IC50 (SMMC-7721): > 12.5 µM
IC50 (Histone deacetylase): 4.78 µM

COc1ccc2c(c1)[nH]c1c(C)nccc12 [HARMINE]
IC50 (Histone deacetylase): > 10 µM
Activity (Calf thymus DNA [2]): 320 nm

CCCCN(Cc1ccc(C(=O)NO)cc1)C(=O)c1cc2c(cn1)[nH]c1ccccc12
IC50 (HCT-116): > 12.5 µM
IC50 (HepG2 [1]): > 12.5 µM
IC50 (SMMC-7721): > 12.5 µM
IC50 (Histone deacetylase): 2.69 µM

CCN(Cc1ccc(C(=O)NO)cc1)C(=O)c1cc2c([nH]c3ccccc32)c(-c2ccc(OC)cc2)n1
IC50 (LoVo): 9.24 µM
IC50 (HCT-116): 6.07 µM
IC50 (HepG2 [1]): 8.34 µM
IC50 (SMMC-7721): 10.3 µM
IC50 (Histone deacetylase): 0.83 µM

CCCN(Cc1ccc(C(=O)NO)cc1)C(=O)c1cc2c([nH]c3ccccc32)c(C)n1
IC50 (LoVo): > 12.5 µM
IC50 (HCT-116): 10.5 µM
IC50 (HepG2 [1]): 9.83 µM
IC50 (SMMC-7721): 11.6 µM
IC50 (Histone deacetylase): 0.85 µM

CN(Cc1ccc(C(=O)NO)cc1)C(=O)c1cc2c(cn1)[nH]c1ccccc12
IC50 (HCT-116): > 12.5 µM
IC50 (HepG2 [1]): > 12.5 µM
IC50 (SMMC-7721): > 12.5 µM
IC50 (Histone deacetylase): 5.63 µM

CCCCN(Cc1ccc(C(=O)NO)cc1)C(=O)c1cc2c([nH]c3ccccc32)c(-c2cccc(OC)c2)n1
IC50 (LoVo): 7.63 µM
IC50 (HCT-116): 4.32 µM
IC50 (HepG2 [1]): 5.16 µM
IC50 (SMMC-7721): 5.75 µM
IC50 (Histone deacetylase): 0.37 µM

Cc1nc(C(=O)N(C)Cc2ccc(C(=O)NO)cc2)cc2c1[nH]c1ccccc12
IC50 (LoVo): > 12.5 µM
IC50 (HCT-116): > 12.5 µM
IC50 (HepG2 [1]): > 12.5 µM
IC50 (SMMC-7721): > 12.5 µM
IC50 (Histone deacetylase): 3.06 µM

O=C(CCCCCCC(=O)Nc1ccccc1)NO [VORINOSTAT]
Activity (HepG2 [3]): Active
Activity (Calf thymus DNA [4]): inactive
Activity (HepG2 [5]): 34.5%
half-life at 5 µM [6]: 44 min
Activity (HepG2 [7]): Active

COc1ccc(-c2nc(C(=O)N(C)Cc3ccc(C(=O)NO)cc3)cc3c2[nH]c2ccccc23)cc1
IC50 (LoVo): > 12.5 µM
IC50 (HCT-116): 9.76 µM
IC50 (HepG2 [1]): 10.5 µM
IC50 (SMMC-7721): > 12.5 µM
IC50 (Histone deacetylase): 0.96 µM

CCN(Cc1ccc(C(=O)NO)cc1)C(=O)c1cc2c([nH]c3ccccc32)c(C)n1
IC50 (LoVo): > 12.5 µM
IC50 (HCT-116): > 12.5 µM
IC50 (HepG2 [1]): > 12.5 µM
IC50 (SMMC-7721): > 12.5 µM
IC50 (Histone deacetylase): 1.75 µM

CCCCN(Cc1ccc(C(=O)NO)cc1)C(=O)c1cc2c([nH]c3ccccc32)c(C)n1
IC50 (LoVo): > 12.5 µM
IC50 (HCT-116): > 12.5 µM
IC50 (HepG2 [1]): 11.7 µM
IC50 (SMMC-7721): > 12.5 µM
IC50 (Histone deacetylase): 0.93 µM

CCCN(Cc1ccc(C(=O)NO)cc1)C(=O)c1cc2c(cn1)[nH]c1ccccc12
IC50 (HCT-116): > 12.5 µM
IC50 (HepG2 [1]): > 12.5 µM
IC50 (SMMC-7721): > 12.5 µM
IC50 (Histone deacetylase): 2.82 µM

CCCCN(Cc1ccc(C(=O)NO)cc1)C(=O)c1cc2c([nH]c3ccccc32)c(-c2ccc(OC)cc2)n1
IC50 (LoVo): 4.76 µM
IC50 (HCT-116): 3.02 µM
IC50 (HepG2 [1]): 3.37 µM
IC50 (SMMC-7721): 5.25 µM
IC50 (Histone deacetylase): 0.34 µM

CCCN(Cc1ccc(C(=O)NO)cc1)C(=O)c1cc2c([nH]c3ccccc32)c(-c2cccc(OC)c2)n1
IC50 (LoVo): 5.31 µM
IC50 (HCT-116): 2.96 µM
IC50 (HepG2 [1]): 3.64 µM
IC50 (SMMC-7721): 4.12 µM
IC50 (Histone deacetylase): 0.23 µM
